Activity calls are given as the source filed them. The rule behind the calls is not given here.
Experiments:
Assay type in all cases: functional, organism-based
Saccharomyces cerevisiae [1] = test: Growth inhibition of Saccharomyces cerevisiae harboring FTR1 deletion mutant at 400 uM measured for 11 hrs by HOP assay
How it was run: (§1)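 Pooled homozygous (HOP) or heterozygous (HIP) deletion collections were profiled at 400 µM in two independent experiments, with strain sensitivity read from barcode abundance. Hits were retested as individual log-phase strains in YPD with serial compound dilutions, start OD600 0.01 and 2% DMSO. OD600 was read at 11 h and fitted by logistic regression against HO/YDL227C as wild-type reference.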

Saccharomyces cerevisiae [2] = test: Growth inhibition of Saccharomyces cerevisiae harboring FET3 deletion mutant at 400 uM measured for 11 hrs by HOP assay; how it was run: as §1
Saccharomyces cerevisiae [3] = test: Growth inhibition of Saccharomyces cerevisiae harboring CCC2 deletion mutant at 400 uM measured for 11 hrs by HOP assay; how it was run: as §1
Saccharomyces cerevisiae [4] = test: Growth inhibition of Saccharomyces cerevisiae harboring GEF1 deletion mutant at 400 uM measured for 11 hrs by HOP assay; how it was run: as §1
Saccharomyces cerevisiae [5] = test: Growth inhibition of wild type Saccharomyces cerevisiae BY4743 at 500 uM measured for 15 hrs in presence of Fe2+
Saccharomyces cerevisiae [6] = test: Growth inhibition of Saccharomyces cerevisiae harboring GRX6 deletion mutant at 400 uM measured for 11 hrs by HOP assay; how it was run: as §1
Saccharomyces cerevisiae [7] = test: Growth inhibition of Saccharomyces cerevisiae harboring PIB2 deletion mutant at 400 uM measured for 11 hrs by HIP assay; how it was run: as §1
Saccharomyces cerevisiae [8] = test: Growth inhibition of wild type Saccharomyces cerevisiae BY4743 at 100 uM measured for 15 hrs in presence of Fe2+

Row | Structure (SMILES) | growth inhibition (GI) (Saccharomyces cerevisiae [1]) | growth inhibition (GI) (Saccharomyces cerevisiae [2]) | growth inhibition (GI) (Saccharomyces cerevisiae [3]) | growth inhibition (GI) (Saccharomyces cerevisiae [4]) | growth inhibition (GI) (Saccharomyces cerevisiae [5]) | growth inhibition (GI) (Saccharomyces cerevisiae [6]) | growth inhibition (GI) (Saccharomyces cerevisiae [7]) | growth inhibition (GI) (Saccharomyces cerevisiae [8])
1 | Cc1cc2c(C(C)C)c(O)c(O)c(C=O)c2c(O)c1-c1c(C)cc2c(C(C)C)c(O)c(O)c(C=O)c2c1O | Active | Active | Active | Active | inactive | Active | inactive | 
2 | O=C(O)c1ccc(-n2nc(-c3ccccc3O)nc2-c2ccccc2O)cc1 |  | Active |  | inactive |  |  |  | inactive
